These results are taken from the EternaBench riboswitch data.

In this data set the test system is MS2 coat protein. Put plainly: apparent Kd, MS2 coat protein; higher = weaker binding; RNA-MaP array. The essentials:
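Designed RNAs were transcribed in place on an Illumina sequencing chip from sequenced DNA templates. At room temperature and with or without input ligand, they were incubated with fluorescently labeled MS2 coat protein from 1.5 nM to 3 μM, for 0.8–1.5 h at the lowest and 10–20 min at the highest concentrations. Apparent Kd is the median of the binding-curve fits made per cluster, with designs measured on fewer than 10 clusters excluded.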

[1] abbreviates: designed as: OFF switch for tryptophan, no ligand.
Where [2] appears, read: ligand present: tryptophan, designed as: OFF switch for tryptophan.
Setting [3] is: designed as: OFF switch for theophylline, no ligand.
The mark [4] stands for this setting: ligand present: theophylline, designed as: OFF switch for theophylline.
Setting [5] is: designed as: OFF switch for flavin mononucleotide, no ligand.
Setting [6] is: ligand present: flavin mononucleotide, designed as: OFF switch for flavin mononucleotide.
Where [7] appears, read: designed as: ON switch for flavin mononucleotide, no ligand.
Where [8] appears, read: ligand present: flavin mononucleotide, designed as: ON switch for flavin mononucleotide.
The mark [9] stands for this setting: designed as: ON switch for theophylline, no ligand.
Where [10] appears, read: ligand present: theophylline, designed as: ON switch for theophylline.

One may read the apparent Kd as a dissociation constant that holds for the conditions of the assay. As for “GGCCAGGCAGCGGCCGCCACUUAGUGGGCCGAAUGUCCUUUGCUGAACAUGAGGAUCACCCAUGUAAGGACCGGGCUGUUCCGCA”, the “apparent Kd” value by setting is: under setting [1], 30.5 nM; under setting [2], 69.5 nM.

Take “GUAGCUGAGUGUGAUACCAGAAACGACGUCCUUUAUCAUAACAUGAGGAUCACCCAUGUCUUCCCUUGGCAGCACUUUUCGGUCU”: the “apparent Kd” value runs as follows: under setting [3], 36.9 nM; under setting [4], 64.8 nM.

With “CCGUAUCCGUAGGAUAUCGACACGAGUCACGUGCGAGAAGGACGGACAUGAGGAUCACCCAUGUAUGCUUCGUG”, the “apparent Kd” value by setting is: under setting [5], 22.6 nM; under setting [6], 48.4 nM.

As for “AUUACAAGCACAGGAUAUAACAGUUGGUUCACAUGAGGAUCACCCAUGUAGCAUUGGGAAGUAGCUUAGAAGGGUGAGGUGGUU”, the “apparent Kd” value turned out to be 183 nM under setting [7] and 107 nM under setting [8].

On to “UCUGUGAUCAACAUGAGGAUCACCCAUGUUACCACCUCUAGGCAGGAUAUGAGCGUACUAAGAAGUCAGAAGGGCCUUUUUACG”, for which the “apparent Kd” value under setting [7] came out at 18.3 nM and the “apparent Kd” value under setting [8] amounted to 10.1 nM.

Take “GCUGUAAAGGAGAAGGUGAAUCGUAAGCUUGGUCAAGGAUAUCCGACUGGACAUGGCUGCAGACAUGAGGAUCACCCAUGUGCG”: the “apparent Kd” value came out at 237 nM under setting [5] and 113 nM under setting [6].

With “GGUCAACGAUUUUACAUGAGGAUCACCCAUGUUACGGUCGCCGAGGAUAUGUCAGGAUUAUCACAACAGAAGGCGGAAGACACC”, the “apparent Kd” value under setting [7] was 16.5 nM and the “apparent Kd” value under setting [8] came out at 9.4 nM.

For “AGUUAACCGGGUGUUCUACAUGAGGAUCACCCAUGUACACUCAGAAGGCUCGAAUCUAGGGAUGGAGAGGAUAUGAAAACUGAU”, the “apparent Kd” value under setting [5] came to 21.4 nM and the “apparent Kd” value under setting [6] was found to be 36.5 nM.

For “ACUGGUUCGGUUGUCACACAUGAGGAUCACCCAUGUAAGGUAGAGGAUAUCGCUCCGUCCUUCGGCGAGAAGGCUAUUCGACGC”, the “apparent Kd” value under setting [5] turned out to be 13 nM and the “apparent Kd” value under setting [6] stood at 10.3 nM.

Regarding “CCCGUAAAGGCGGCCGCCACUGUAUGACAUGAGGAUCACCCAUGUAGGGAAAAUGCGAUGGUCGUCAGGACCGGGCCUCUGGCAU”, the “apparent Kd” value runs as follows: under setting [1], 23.1 nM; under setting [2], 23.8 nM.

In the case of “UAGCUGCUUCAGAAGGCCGUUGGGUGAAAACGCUCCGGGUGCCACAUGAGGAUCACCCAUGUUUCGGAGGAUAUGAAAGCAUCC”, the “apparent Kd” value came to 47.8 nM under setting [5] and 201 nM under setting [6].

Consider “CAUGUCAAAGACAUGAGGAUCACCCAUGUAAUCCAAGACGCAAGAAGGGCGUGUUGAACUAACACGCAGGAUAUUGACCCUGUU”, for which the “apparent Kd” value came out at 57.5 nM under setting [5] and 73.4 nM under setting [6].

With “CGACAUUCAGGAUAUACAUGAGGAUCACCCAUGUUGAGAAGCACAAGAUACCAUAAAAGUAGAAGGGAACAAAA”, the “apparent Kd” value stood at 13.3 nM under setting [5] and 9.81 nM under setting [6].

For “ACAUCGAGGCGAGGAUAUAUGACAUGAGGAUCACCCAUGUCUGCGUGAUCGUCGAACAAAUGUUCAUAGAAGGCGCUAGAAAUG”, the “apparent Kd” value is 112 nM under setting [5] and 20.6 nM under setting [6].

With “GCUCACAUGAGGAUCACCCAUGUCACGAGGUGAUGAUGAACAAGAAGGAAACUCAUAUGAUCAGUUUAGGAUAUUGCCCAGCGA”, the “apparent Kd” value by setting is: under setting [5], 791 nM; under setting [6], 460 nM.

In the case of “UCUAUGUUAGGAUAUCUGUUGCAUGCCUGGCCGCGAUGCAAAGAGAAGGAACAUGAGGAUCACCCAUGUCAUAU”, the “apparent Kd” value by setting is: under setting [5], 19.3 nM; under setting [6], 41.6 nM.

Consider “GUGAAGUUAGUGAGCGUUAGUCAAGCCAAACGAGGACCGGUACGGCCGCCACUCGCGCAUCGACAUGAGGAUCACCCAUGUGCCG”, for which the “apparent Kd” value reads like this: under setting [1], 14.6 nM; under setting [2], 17.7 nM.

Regarding “UCUAUACAUGAGGAUCACCCAUGUCAGGAUAUAAGCACCGGGCGAUUGUCACGCGGCCUUAGAAGGGACAGGAA”, the “apparent Kd” value runs as follows: under setting [5], 17.4 nM; under setting [6], 28.8 nM.

Take “AAGGCUACGACCGAUACCAGUAGACGGCAUUCGUAGGAGAACAUGAGGAUCACCCAUGUCUACCCUUGGCAGCGGAAAAUACACU”: the “apparent Kd” value under setting [3] worked out at 13.5 nM and the “apparent Kd” value under setting [4] came to 39.8 nM.

Regarding “CGUUAGACAGGAUAUACACUGGGAAGCGCGGUUUGCGGGAGACAUGAGGAUCACCCAUGUAGAAGGGUCCGGCA”, the “apparent Kd” value by setting is: under setting [5], 9.14 nM; under setting [6], 9.4 nM.

For the sequence “CGCGUCCCGGACGAUACCAGAUAUGAGCGACACAUGAGGAUCACCCAUGUCAAUCAUGAGAUCCCUUGGCAGCGUUUGCACAACU”, the “apparent Kd” value by setting is: under setting [9], 162 nM; under setting [10], 209 nM.

On to “CGAUGCGCAUUAUCCCACUGGUAUGAGUCUCGAGGACCGGUACGGCCGCCACUCGCUACCGUACAUGAGGAUCACCCAUGUAUUA”, for which the “apparent Kd” value under setting [1] turned out to be 28 nM and the “apparent Kd” value under setting [2] was 45.9 nM.

For “CACGAUACUACAGGAUAUGCCGGUUACCAAUCUGCAGAAGGGUAGAUUAGUCUAACAUGAGGAUCACCCAUGUACCUCUCAUGU”, the “apparent Kd” value reads like this: under setting [5], 208 nM; under setting [6], 248 nM.

“CUGAGCAAAGGAUAUACUAAUUGUGAGUGACCCAGUUAACGACAUGAGGAUCACCCAUGUAGAAGGUUGGAACA”: the “apparent Kd” value runs as follows: under setting [5], 26.4 nM; under setting [6], 24.6 nM.

As to “CAUUGGGUCAGUUCGACAUGAGGAUCACCCAUGUAGUUAACGAGAAGGAGUACCAGCCUAAGUGACUAGGAUAUCGAUAAGUGG”, the “apparent Kd” value is, setting by setting: under setting [5], 37.3 nM; under setting [6], 38.7 nM.

Turning to “GUGAAGAUCCUAGGAUAUGAGACACCCGUAAGCUCAGAAGGAGGACGCGUAGAGGGUAACAUGAGGAUCACCCAUGUGAGUAAG”, the “apparent Kd” value turned out to be 16.9 nM under setting [7] and 12.2 nM under setting [8].

“AUUUCAUGUGUAGGAUAUCGCAUUCAGAACUAGCCAUCCACAUGAGGAUCACCCAUGUGUGCGGGCGAGAAGGACACGAGGGCA”: the “apparent Kd” value was determined as 9.72 nM under setting [7] and 7.55 nM under setting [8].

As for “CAAACCAACUAGUAAAACAACAUGAGGAUCACCCAUGUAAGAGAGGAUAUUGAAAUCGAAAGCAACAAGAAGGCUCACCAUGUA”, the “apparent Kd” value came to 19.5 nM under setting [7] and 15.8 nM under setting [8].

As to “CAACUGGCAGAGGAUACCAGAUCAUUUAGAAACAUGAGGAUCACCCAUGUCGUAAGGAUAAUCCCUUGGCAGCCUAUCCGCCUCG”, the “apparent Kd” value runs as follows: under setting [9], 13.2 nM; under setting [10], 10.8 nM.

As for “UCAAUUGAGGUCAAGGAUAUCUAGAAACAGACAUGAGGAUCACCCAUGUGCACAGCAUAAACGAGAGAGAAGGUGAGGCAUAUUGA”, the “apparent Kd” value worked out at 42.7 nM under setting [7] and 26.5 nM under setting [8].

“CAGACCCGGCGGGAGGAUAUACGAGAGAACACAUGAGGAUCACCCAUGUUGCACUAAACAGCGUGGUAGAAGGCCCAUCAUCUGUA”: the “apparent Kd” value was found to be 56.8 nM under setting [7] and 11.9 nM under setting [8].

“CUUUAACAUGAGGAUCACCCAUGUCCGAUGAAUUUAGGAUAUCGCAUUGGUCGUAUGAGGCGAGAAGGAAAUUGUC”: the “apparent Kd” value stood at 28.4 nM under setting [7] and 12.8 nM under setting [8].

Turning to “AGGUUACGUGUGAGGAUAUUAAGAUAUUAAAUUUAUAAGAAGGCACAUGAGGAUCACCCAUGUAUGACUUCCCA”, the “apparent Kd” value under setting [5] is 5.66 nM and the “apparent Kd” value under setting [6] is 6.77 nM.

“UCGUCACAUGUUAGGAUAUUGCUAGGAUCCUAGAACAAGAAGGAACAUGAGGAUCACCCAUGUCAGUGAAUCAU”: the “apparent Kd” value under setting [5] turned out to be 23 nM and the “apparent Kd” value under setting [6] amounted to 36 nM.

For the sequence “AUUAGACAAGGAUAUACAAGUCGUAUCGGCGCUGGGUGUAUACAUGAGGAUCACCCAUGUAGAAGGUGUGCUAU”, the “apparent Kd” value runs as follows: under setting [5], 101 nM; under setting [6], 190 nM.

Turning to “UAUUGUAUAGGAUAUACAUGAGGAUCACCCAUGUUCGAUGUUUGGAGCCUGCUUCAUAGUAGAAGGAUACGCCC”, the “apparent Kd” value runs as follows: under setting [5], 16.3 nM; under setting [6], 16.7 nM.

As for “UGUACAUGAGGAUCACCCAUGUUUGUAUCUUUAUCCGCGCGCAGAAGGUAGCCCAUGGAGACAGCUAAGGAUAUGCGUCACAUA”, the “apparent Kd” value is, setting by setting: under setting [5], 21.5 nM; under setting [6], 8.83 nM.

As for “UCGUUGCCAUGAGGAUAUCGUGUCAAGACAGGCAAGUGACCGUACAUGAGGAUCACCCAUGUAAACGAGAAGGCAUAGUCAUGG”, the “apparent Kd” value under setting [5] came to 17 nM and the “apparent Kd” value under setting [6] stood at 13.9 nM.

“AACGGUGCGCGAGGAUAUCACGUACCAAGAGGAUGAGAAGGCGCGCGUACAGGUUGGUGAACAUGAGGAUCACCCAUGUGGUAC”: the “apparent Kd” value stood at 99.5 nM under setting [5] and 87.2 nM under setting [6].

With “UAUCGAAGGUUUAAGGAUAUCGGCAGGCUCACAUGAGGAUCACCCAUGUCGCGAACAUCGCGCUACGAGAAGGUAAUCUUGAUGCA”, the “apparent Kd” value by setting is: under setting [7], 58.9 nM; under setting [8], 24.3 nM.

Consider “ACAGUACAUGAGGAUCACCCAUGUAGAAGAUGCUCAGGAUAUUGUGAGUCAGGUUAUGUACAAGAAGGGAGGCACG”, for which the “apparent Kd” value came to 25.4 nM under setting [7] and 14.1 nM under setting [8].

In the case of “GGCUAACAUGAGGAUCACCCAUGUAUUGAUACCAGUAUUUGAAAAUACCCUUGGCAGCAAAUGAAGAGCGUAGCAGGGUCGAUUA”, the “apparent Kd” value is, setting by setting: under setting [9], 11.3 nM; under setting [10], 16.8 nM.

For the sequence “ACCGGCACCUAGGAUACCAGAUCCACAACAAACAUGAGGAUCACCCAUGUAUAAAGUGGUAUCCCUUGGCAGCCUGUGACAAUCG”, the “apparent Kd” value under setting [9] was 16.5 nM and the “apparent Kd” value under setting [10] worked out at 14.8 nM.

Take “GAUUGCAUCGAUUCUCCACUCGCACCUGAUACCAGCGAUAGAAUUCGCCCUUGGCAGCAGUACACAUGAGGAUCACCCAUGUUAU”: the “apparent Kd” value amounted to 30.7 nM under setting [3] and 75 nM under setting [4].

For “UGGUAGCCACACUUCAAACAUCGACAAGAUACCAGUUAAUCAACGAACCCUUGGCAGCUUCGUACAUGAGGAUCACCCAUGUGGA”, the “apparent Kd” value by setting is: under setting [3], 18.2 nM; under setting [4], 23 nM.

Turning to “ACUGAGUAAGGAUAUCCAUCAUACUAACGACGCGGAAAGAAGGAGAAGGUACAUGAGGAUCACCCAUGUGAAAA”, the “apparent Kd” value reads like this: under setting [5], 12.3 nM; under setting [6], 11.1 nM.

As to “AAGCCACAUGAGGAUCACCCAUGUGAGGAUAUUCAUCUAGAUCAACAAGACACGGAUAGAAGAAGGCACGGUGG”, the “apparent Kd” value runs as follows: under setting [5], 14 nM; under setting [6], 29.5 nM.
